High-throughput results deposited in PubChem BioAssay by The Scripps Research Institute Molecular Screening Center.
An excerpt weighted towards active compounds, which were near 2.3% of everything screened.
OXTR potentiate: human OXTR potentiation. CHO-OTR cells, Fluo-8 calcium fluorescence, potentiator mode; 0% = oxytocin EC15, 100% = EC100. activation, % at 3 µM. 0.061% of 320,000 active;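 active = activation above that plate's cutoff, the mean activation of tested compounds plus 3 SD, cut at about 6.6% in these data, passing the limit was not always enough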
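Assay system: CHO-OTR cells, human receptor / Also added: oxytocin at about EC15, sub-maximal agonist stimulus / Dosing: single dose, 3.0 µM nominal final compound concentration / Incubation: 6 min pre-incubation, 100 s read / Technique: Fluo-8 calcium dye fluorescence / Read-out: % activation vs EC15 and EC100 oxytocin / Benchmarks: EC15 oxytocin low, 75 nM oxytocin high / Replicates: singlicate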
V1aR counter: activates human V1a receptor in oxytocin agonist counter-screen; CHO-V1R cells, Fluo-8 calcium fluorescence, agonist mode; 0% DMSO, 100% 3 nM vasopressin; AID 2797; P37288; 0.25% of 320,000 active; activation, % at 3 µM;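 active = activation above the mean activation of all tested compounds plus 3 SD, per screening run, cut at about 20% in these data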;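 also: signal is peak over basal fluorescence ratio across a 100 second FLIPR read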
Target sequence (P37288 whole entry, looked up): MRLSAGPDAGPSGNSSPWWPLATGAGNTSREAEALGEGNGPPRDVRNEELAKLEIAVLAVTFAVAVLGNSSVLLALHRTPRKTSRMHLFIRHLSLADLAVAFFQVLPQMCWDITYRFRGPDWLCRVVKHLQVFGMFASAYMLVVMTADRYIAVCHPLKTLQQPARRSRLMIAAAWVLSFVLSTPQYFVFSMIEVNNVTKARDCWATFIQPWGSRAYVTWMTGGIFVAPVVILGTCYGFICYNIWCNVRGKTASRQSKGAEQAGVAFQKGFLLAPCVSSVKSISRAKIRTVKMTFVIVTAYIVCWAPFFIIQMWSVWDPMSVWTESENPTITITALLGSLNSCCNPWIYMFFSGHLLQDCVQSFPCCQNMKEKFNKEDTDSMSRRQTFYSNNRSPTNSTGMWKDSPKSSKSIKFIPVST
OXTR ag: agonists of human oxytocin receptor | CHO-OTR cells, Fluo-8 calcium fluorescence; normalized: DMSO 0%, oxytocin 100% | activation, % at 3 µM | 0.32% of 320,000 active | AID 2435;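 active = activation above the mean of all tested compounds plus 3 SD, cutoff set per screening run, cut at about 20% in these data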;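 also: peak over basal fluorescence ratio from a 100 s FLIPR kinetic read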
TAAR1 antagonist: human TAAR1 antagonism; 1.5% of 360,000 active; Q96RJ0; inhibition, % at 3 µM; CHO RD-HGA16 TAAR1, Fluo-8 calcium fluorescence, antagonist;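 active = inhibition above a per-plate cutoff, the mean inhibition of test compounds on that plate plus 3 SD, cut at about 49% in these data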
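Test system: CHO RD-HGA16 cells bearing hTAAR1 | Reagent: β-PEA, EC80 | Compound dosing: 3 µM, single point | Schedule: Dye loading 75 min at 37 °C, then 30 min room temperature | Signal: Calcium fluorescence with Fluo-8 | Evaluation: Percent inhibition of PEA-evoked calcium signal, max/basal emission ratio | Control set: DMSO-only wells and EC80 β-PEA-stimulated wells | Repeats: Singlicate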
TAAR1 ag: agonists of human TAAR1 | CHO RD-HGA16 TAAR1, Fluo-8 calcium fluorescence; vehicle wells 0%, saturating PEA agonist 100% | activation, % at 3 µM | Q96RJ0 | 0.99% of 360,000 active;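 active = activation above the mean activation of all test compounds in the run plus 3 SD, cut at about 38% in these data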
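Benchmarks: low control DMSO, high control PEA (EC100); System: CHO RD-HGA16 cells carrying human TAAR1 plus Gα16; Detection: Fluo-8 fluorescence, 5 s baseline then 140 s kinetic read; Schedule: 17-24 h plating, Fluo-8 75 min 37 °C, 30 min RT; Read-out basis: % activation from peak over basal fluorescence ratio, DMSO-to-PEA scaled.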
Numbers stand for hits.

How did CN(C)c1ccc(-c2csc(C(O)c3ccccc3)n2)cc1 (centres undefined) do in these assays?
TAAR1 antagonist: inactive; TAAR1 ag: inactive

Results for Cc1[nH]c2ccccc2c1/C=C/c1nc2ccccc2c(=O)n1CCO ?
OXTR potentiate: inactive; V1aR counter: inactive; OXTR ag: inactive; TAAR1 antagonist: 50.8; TAAR1 ag: inactive

How did CC1CCCCC1NC(=O)C1CCC(CNS(=O)(=O)c2ccc3c(c2)C(C)(C)C(=O)N3C)CC1 (centres undefined) do in these assays?
TAAR1 antagonist: inactive; TAAR1 ag: inactive

What do the screens show for `C[C@H](NC(=O)c1nc[nH]c1C(=O)NCCCCCNC(=O)OC(C)(C)C)C(=O)OCc1ccccc1`?
OXTR potentiate: inactive; V1aR counter: inactive; OXTR ag: inactive; TAAR1 antagonist: 76.3; TAAR1 ag: inactive

How did CN1CCN(C(=O)c2ccc(S(=O)(=O)Nc3ccccc3)cc2)CC1 do in these assays?
OXTR potentiate: inactive; V1aR counter: inactive; OXTR ag: inactive; TAAR1 antagonist: inactive; TAAR1 ag: inactive

How did COCCN1C(=O)/C(=C/c2ccc(N3CCCC3)cc2C)SC1=S do in these assays?
OXTR potentiate: inactive; V1aR counter: inactive; OXTR ag: inactive; TAAR1 antagonist: 51; TAAR1 ag: inactive

What do the screens show for `CSc1ccc(NC(=O)C2(C)CCN2C(=O)c2cc(C)n(C)n2)cc1` (centres undefined)?
TAAR1 antagonist: inactive; TAAR1 ag: inactive

How did Cc1cc(C(=O)N/N=C\c2ccc(COc3ccc([N+](=O)[O-])cc3)o2)ccc1[N+](=O)[O-] do in these assays?
OXTR potentiate: inactive; V1aR counter: inactive; OXTR ag: inactive; TAAR1 antagonist: 54; TAAR1 ag: inactive

What do the screens show for `CSc1ccc(Cn2c(C)c(C(=O)NCc3ccc(Cl)c(Cl)c3)sc2=O)cc1`?
TAAR1 antagonist: inactive; TAAR1 ag: inactive

Results for Cc1nn(-c2ccccc2)c(Cl)c1/C=N/NC(=O)OC(C)(C)C ?
OXTR potentiate: inactive; V1aR counter: inactive; OXTR ag: inactive; TAAR1 antagonist: 53.8; TAAR1 ag: inactive

How did CS(=O)(=O)N1CCC(C(=O)NCc2ccccc2)CC1 do in these assays?
OXTR potentiate: inactive; V1aR counter: inactive; OXTR ag: inactive; TAAR1 antagonist: inactive; TAAR1 ag: inactive

How did CCSc1nnc(-c2cc(Br)ccc2NC(C)=O)c(=O)[nH]1 do in these assays?
OXTR potentiate: inactive; V1aR counter: inactive; OXTR ag: inactive; TAAR1 antagonist: inactive; TAAR1 ag: inactive

What do the screens show for `Cc1nc(-c2ccncc2)sc1C(=O)Nc1ccc(Br)cc1`?
OXTR potentiate: inactive; V1aR counter: inactive; OXTR ag: inactive; TAAR1 antagonist: inactive; TAAR1 ag: inactive

How did Cc1ccc(C(=O)N2CCCCC2)cc1NC1=C(Cl)C(=O)N(Cc2ccccc2)C1=O do in these assays?
OXTR potentiate: inactive; V1aR counter: inactive; OXTR ag: inactive; TAAR1 antagonist: 50.0; TAAR1 ag: inactive

How did O=C(C[C@H]1C(=O)N(CCc2ccccc2)C[C@@H]1Cc1ccccc1)Nc1ccccc1 do in these assays?
OXTR potentiate: inactive; V1aR counter: inactive; OXTR ag: inactive; TAAR1 antagonist: inactive; TAAR1 ag: inactive

How did COc1ccc(N(S(=O)(=O)c2ccccc2)S(=O)(=O)c2ccccc2)c(N)c1 do in these assays?
OXTR potentiate: inactive; V1aR counter: inactive; OXTR ag: inactive; TAAR1 antagonist: 51; TAAR1 ag: inactive

What do the screens show for `COc1ccc(CCn2c(-c3cc([N+](=O)[O-])cc([N+](=O)[O-])c3)nc3nc4ccccc4nc32)cc1OC`?
OXTR potentiate: 12; V1aR counter: inactive; OXTR ag: inactive; TAAR1 antagonist: inactive; TAAR1 ag: inactive

How did Cc1ccc(NC(=O)Cc2nc(CN(C)CC(=O)Nc3ccc(C)cc3)cs2)cc1 do in these assays?
OXTR potentiate: inactive; V1aR counter: inactive; OXTR ag: inactive; TAAR1 antagonist: inactive; TAAR1 ag: inactive

How did O=C1NC[C@H](CCCCN2C[C@H](Cc3ccc(O)cc3)N(CCc3ccc(O)cc3)C(=O)C2=O)N(Cc2ccccc2)C1=O do in these assays?
TAAR1 antagonist: inactive; TAAR1 ag: 43.3

Results for O=C(O)c1ccccc1-c1ccc(/C=C2\SC(=O)N(c3ccccc3)C2=O)o1 ?
OXTR potentiate: inactive; V1aR counter: inactive; OXTR ag: inactive; TAAR1 antagonist: inactive; TAAR1 ag: inactive

What do the screens show for `Cc1ccc(NC(=S)N/N=C2\CCCCC2C)cc1` (centres undefined)?
OXTR potentiate: inactive; V1aR counter: inactive; OXTR ag: inactive; TAAR1 antagonist: inactive; TAAR1 ag: inactive

How did O=C(Cc1ccc(Br)cc1)Nc1ccc(S(=O)(=O)N2CCCC2)cc1 do in these assays?
OXTR potentiate: inactive; V1aR counter: inactive; OXTR ag: inactive; TAAR1 antagonist: inactive; TAAR1 ag: 38

How did Cc1ccc(C(C)C)c(OCCN)c1 do in these assays?
OXTR potentiate: inactive; V1aR counter: inactive; OXTR ag: inactive; TAAR1 antagonist: inactive; TAAR1 ag: 37.9

Results for O=C(CNC(=O)C1COc2ccccc2O1)N/N=C/c1ccc(O)cc1O (centres undefined) ?
OXTR potentiate: inactive; V1aR counter: inactive; OXTR ag: inactive; TAAR1 antagonist: inactive; TAAR1 ag: 40.9

Results for Cc1ccccc1C(=O)Nc1ccc(C(=O)N/N=C/c2ccc(O)c(Br)c2)cc1 ?
OXTR potentiate: inactive; V1aR counter: inactive; OXTR ag: inactive; TAAR1 antagonist: 52; TAAR1 ag: inactive

Results for Cn1ncc2c(O/N=C(\N)c3ccc(C(F)(F)F)cc3)ncnc21 ?
OXTR potentiate: inactive; V1aR counter: inactive; OXTR ag: inactive; TAAR1 antagonist: inactive; TAAR1 ag: inactive

What do the screens show for `Cc1ccc(S(=O)(=O)Nc2ccc3c(c2)C(=O)N([C@@H](C)CO)C[C@@H](C)[C@@H](CN(C)C(=O)NC(C)C)OCCCC[C@H](C)O3)cc1`?
TAAR1 antagonist: inactive; TAAR1 ag: inactive

What do the screens show for `Cc1ccccc1-n1c(=O)cc(N2CC(C)OC(C)C2)[nH]c1=O` (centres undefined)?
OXTR potentiate: inactive; V1aR counter: inactive; OXTR ag: inactive; TAAR1 antagonist: inactive; TAAR1 ag: inactive

Results for O=C(NCC(=O)N(Cc1cccs1)C(C(=O)NC1CCCCC1)c1ccco1)c1ccco1 (centres undefined) ?
OXTR potentiate: inactive; V1aR counter: inactive; OXTR ag: inactive; TAAR1 antagonist: 52; TAAR1 ag: inactive

What do the screens show for `CN(C)S(=O)(=O)c1cccc(NC(=O)c2cc(-c3cccs3)nc3ccccc23)c1`?
OXTR potentiate: inactive; V1aR counter: inactive; OXTR ag: inactive; TAAR1 antagonist: 64; TAAR1 ag: inactive

What do the screens show for `CCOC(=O)CSc1nc2ccc(NC(=O)CSc3nnnn3Cc3ccccc3)cc2s1`?
OXTR potentiate: inactive; V1aR counter: inactive; OXTR ag: inactive; TAAR1 antagonist: 53; TAAR1 ag: inactive

Results for O=c1ccc2cc3c([nH]c4ccc(Br)cc43)oc-2c1O ?
OXTR potentiate: inactive; V1aR counter: inactive; OXTR ag: inactive; TAAR1 antagonist: inactive; TAAR1 ag: 38
